# EP2 modulator = EP2 receptor (human) modulation; EP2-expressing cells, cAMP HTRF FRET, PGE2 co-stimulation; induction, % at 25 µM; 0.83% of 260,000 active; AID 940;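 active = compounds whose cAMP rise, as percent of the full-agonist control response, exceeds 60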;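 also: rat C6 glioma line stably carrying human EP2 under a CMV promoter; the protocol text gives 20 µM as final concentration; 100% = response of wells given 1 µM PGE2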
# NPY-Y2 antag = blocks the human neuropeptide Y Y2 receptor | NPY-Y2 expressing cells, antagonist mode | 0.99% of 140,000 active | AID 793 | P49146 | inhibition, % at 2.7 µM; in the data active = inhibition above about 17%;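 also: 0% = vehicle with agonist challenge and 100% = reference antagonist with challenge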
# NPY2 pot ag = potentiates or activates human NPY-Y2 receptor | P49146 | cells expressing NPY-Y2, potentiator/agonist read-out | activation, % at 3.6 µM | 0.45% of 220,000 active; in the data active = activation above about 27%;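 also: cells stimulated with NPY near EC25 plus isoproterenol at EC100; 0% = vehicle plus submaximal agonist and 100% = vehicle plus saturating agonist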
# NPY-Y1 PAM-ag = potentiates or activates human NPY-Y1 receptor | activation, % at 3.6 µM | P25929 | 0.37% of 220,000 active | NPY-Y1 expressing cells, potentiator/agonist activation; in the data active = activation above about 33%, passing the limit was not always enough;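 also: cells stimulated with NPY at EC10 then isoproterenol at EC100; 0% = low agonist plus stimulus and 100% = saturating agonist plus stimulus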
# Target sequence (P25929 whole entry, looked up): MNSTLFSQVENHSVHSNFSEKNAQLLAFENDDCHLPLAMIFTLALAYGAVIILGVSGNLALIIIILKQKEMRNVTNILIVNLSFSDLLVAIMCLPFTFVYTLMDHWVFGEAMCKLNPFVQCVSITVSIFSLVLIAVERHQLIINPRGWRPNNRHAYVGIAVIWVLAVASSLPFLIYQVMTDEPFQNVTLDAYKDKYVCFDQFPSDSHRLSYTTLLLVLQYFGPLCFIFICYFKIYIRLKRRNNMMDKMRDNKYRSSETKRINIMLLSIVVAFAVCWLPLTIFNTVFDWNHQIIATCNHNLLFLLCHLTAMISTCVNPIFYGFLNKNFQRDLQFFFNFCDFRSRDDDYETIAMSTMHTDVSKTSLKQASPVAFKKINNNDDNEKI
# EP2 antag = inhibitors of human EP2 prostaglandin E2 receptor | 0.52% of 260,000 active | C6 glioma cells expressing human EP2, cAMP TR-FRET; cells stimulated with saturating PGE2 | AID 1422 | inhibition, % at 25 µM;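 active = percent inhibition above 40 after rounding to a whole number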;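 also: rat C6 glioma host cells with rolipram phosphodiesterase inhibitor present; the protocol text gives 20 µM as final concentration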
# NPY-Y1 antag = antagonists of human neuropeptide Y receptor Y1 | P25929 | HEK293-CNG Y1 cells, membrane potential fluorescence; NPY at EC95, then isoproterenol | inhibition, % at 3.6 µM | 1% of 200,000 active | AID 1040;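 active = inhibition above the campaign mean inhibition of all tested compounds plus 3 SD, cut at about 20% in these data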;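 also: 0% = DMSO wells given NPY plus isoproterenol and 100% = isoproterenol alone without NPY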
#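 Test system: HEK293 cells co-expressing NPY Y1 receptor and cyclic-nucleotide gated channel; Also added: NPY (25 nM), isoproterenol (1 µM), Ro 20-1724 (25 µM); Compound dosing: one concentration, 3.6 µM, in 0.4% DMSO; Timing: dye 3 h, compound 60 min room temperature, stimulation 45 min; Technique: Membrane-potential fluorescent dye readout.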
# NPY-Y2 confirm = human NPY-Y2 potentiation or agonism, confirmation | AID 1539 | 20% of 450 active | cell-based NPY-Y2 potentiator/agonist assay | activation, % at 3.6 µM | shares compounds with NPY2 pot ag; in the data active = activation above about 33%
# NPY-Y1 counter = NPY-Y1 potentiation or agonism as NPY-Y2 counter-screen; AID 1651; 20% of 450 active; shares compounds with NPY2 pot ag; Y1 HEK293-CNG cells, membrane potential fluorescence; activation, % at 3.6 µM; in the data active = activation above about 45%;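 also: cells stimulated with submaximal NPY then isoproterenol with phosphodiesterase inhibitor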
# NPY-Y1 agonist 2 = counter-screen for NPY-Y2 potentiators: agonists of human NPY-Y1. shares compounds with NPY2 pot ag. HEK293 Y1-CNGC, membrane potential fluorescence, agonism. activation, % at 3.6 µM. 37% of 450 active. AID 1702;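 active = activation above the mean of DMSO-only control wells plus 3 SD, cut at about 18% in these data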;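 also: cells stimulated with 1 µM isoproterenol plus the PDE inhibitor Ro 20-1724; 0% = isoproterenol with DMSO and no NPY and 100% = 40 nM NPY; Y1 agonists lower the membrane potential dye signal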
# CNGC inhibitor = cyclic nucleotide gated channel inhibition as counter-screen; shares compounds with NPY2 pot ag; HEK293-CNG parental, isoproterenol cAMP, membrane potential fluorescence; inhibition, % at 3.6 µM; 32% of 450 active;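 active = inhibition above the control-well mean plus 3 SD of those wells, cut at about 22% in these data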;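 also: 0% = DMSO with isoproterenol and 100% = DMSO without isoproterenol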
# Y2 agonist ctr = NPY-Y2 agonism, counter-screen for Y2 potentiators. activation, % at 3.6 µM. HEK293 Y2/CNGC cells, membrane potential fluorescence, agonist mode. 56% of 450 active. shares compounds with NPY2 pot ag. AID 1710;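 active = activation above the mean of solvent-only control wells plus 3 SD, cut at about 10% in these data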;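 also: cells stimulated by isoproterenol with no NPY added so direct agonism is tested; 0% = DMSO with isoproterenol alone and 100% = NPY at EC100 plus isoproterenol; agonism lowers probe fluorescence through less cAMP and CNG channel opening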
# Starred values were filed as active, the others as inactive; / = no result shown. In the library only some 2.8% were active in any assay of this set; here they are far more common.
SMILES,EP2 modulator,NPY-Y2 antag,NPY2 pot ag,NPY-Y1 PAM-ag,EP2 antag,NPY-Y1 antag,NPY-Y2 confirm,NPY-Y1 counter,NPY-Y1 agonist 2,CNGC inhibitor,Y2 agonist ctr
CN(C)c1cccc2c1C(=O)c1ccccc1C2=O,-17,-6,33*,17,10,-5,34*,42,26*,26*,29*
CC(=O)Nc1ccc(NC(=O)CSc2nnc3c(C)cc4cc5c(cc4n23)OCCO5)cc1,19,/,/,/,8,/,/,/,/,/,/
COc1cc(C2/C(=C(/O)c3cc(C)ccc3C)C(=O)C(=O)N2Cc2cccnc2)ccc1O (centres undefined),8,/,/,/,7,/,/,/,/,/,/
c1ccc2c(-c3csc(-c4ccncc4)n3)c[nH]c2c1,-27,/,33*,34,7,-11,28,53*,51*,39*,34*
CC(C)OC(=O)c1ccc(NC(=O)c2cccs2)cc1,-29,/,/,/,5,/,/,/,/,/,/
O=S(=O)(NCc1ccc2c(c1)OCO2)c1ccc(S(=O)(=O)NC2CC2)cc1,5,/,/,/,10,/,/,/,/,/,/
CCOc1cc(C2/C(=C(/O)c3cc(C)ccc3C)C(=O)C(=O)N2CCN(C)C)ccc1O (centres undefined),14,/,/,/,4,/,/,/,/,/,/
Fc1ccc(Nc2ccnc(Nc3ccc(F)cc3)n2)cc1,-58,-3,32*,26,4,-5,21,28,15,24*,26*
O=[N+]([O-])c1cc(C(F)(F)F)ccc1NCCNC(=S)Nc1ccc(Cl)cc1,-32,-5,36*,28,23,-10,36*,37,39*,23*,46*
O=S(=O)(c1ccc(Nc2ccc(-c3ccccc3)nn2)cc1)N1CCCC1,-18,/,/,/,11,/,/,/,/,/,/
O=C(Nc1ccc(S(=O)(=O)Nc2nccs2)cc1)c1cc(-c2ccccc2Cl)nc2ccccc12,11,5,34*,10,/,-2,14,17,6,8,10
c1ccc(CSc2nc3ncncc3[nH]2)cc1,23,/,48*,-8,0,/,2,-4,-1,7,19*
COc1ccc2c(c1)c(CC(=O)Nc1nnc(C3CC3)s1)c(C)n2C(=O)c1ccc(Cl)cc1,33,/,49*,49,5,/,12,10,21*,-4,12*
CCN(CC)c1ccc(NC(=O)/C=C\c2ccccc2Cl)cc1,11,-1,31*,41,7,-6,17,26,25*,27*,27*
COc1ccc(Cn2nnnc2C(c2ccccc2)N2CCN(C3CCCC3)CC2)cc1 (centres undefined),21,10,9,6,9,9,/,/,/,/,/
O=C(Nc1ccccc1Cl)c1c(F)c(F)c(F)c(F)c1F,/,2,32*,31,20,-13,1,15,-3,12,16*
CCN(CC)CC(O)Cn1c2ccccc2c2ccccc21 (centres undefined),4,5,38*,43,12,-4,38*,32,29*,-2,41*
COc1cc(C(=O)NNC2=CC(=O)CC(C)(C)C2)cc(OC)c1OC,6,2,44*,32,5,-1,3,2,7,6,9
COc1cccc(C(=O)CSc2nc3cc(C)cc(C)c3cc2C#N)c1,38,/,/,/,23,/,/,/,/,/,/
CCN1CCN(C(c2ccc(OC)c(OC)c2)c2nnnn2Cc2ccco2)CC1 (centres undefined),-4,/,/,/,14,/,/,/,/,/,/
